Hits are enriched below; roughly 3.1% of the tested compounds scored in any of these assays.
hERG rescue = shields human hERG channel from block by proarrhythmic agents. hit rate 0.51% among 310,000. AID 1511. CHO-hERG, FluxOR thallium flux, dofetilide IC70 present. Q12809. activation (rescue from dofetilide block), less the hit threshold, % at 10 µM;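 active = activation above the mean of controls blocked by dofetilide plus 5 SD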;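 note: thallium influx through hERG after potassium depolarization seen as dye fluorescence rise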
KCNK3 inh = human KCNK3 channel inhibition, primary screen; B-score at 10 µM; hit rate 0.84% among 340,000; AID 602410; O14649; CHO-KCNK3 thallium flux, FluxOR fluorescence; stronger effect = lower value;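 active = B-score under library mean minus 4 SD, starting fluorescence ratio at most library mean plus 5 SD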;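 note: more negative B-score means stronger inhibition of thallium flux through KCNK3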
KCNK9 block = inhibitors of human KCNK9 two-pore domain potassium channel | Q9NPC2 | HEK293 KCNK9, FluxOR thallium flux fluorescence; stronger effect = lower value | B-score at 10 µM | hit rate 1.2% among 310,000;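 active = ratio B-score over 3 SD below the library mean, with starting fluorescence within 5 SD of its mean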;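 note: negative B-score means less thallium flux so channel inhibition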
KCNQ1 pot = human KCNQ1 channel potentiation or activation; CHO-K1 KCNQ1, thallium flux FluxOR fluorescence; stronger effect = higher value; hit rate 0.35% among 310,000; B-score at 10 µM;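 active = fluorescence ratio B-score, a plate-corrected score, at least three library SD, with initial intensity B-score within 5 SD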
Target sequence (P51787 whole entry, looked up): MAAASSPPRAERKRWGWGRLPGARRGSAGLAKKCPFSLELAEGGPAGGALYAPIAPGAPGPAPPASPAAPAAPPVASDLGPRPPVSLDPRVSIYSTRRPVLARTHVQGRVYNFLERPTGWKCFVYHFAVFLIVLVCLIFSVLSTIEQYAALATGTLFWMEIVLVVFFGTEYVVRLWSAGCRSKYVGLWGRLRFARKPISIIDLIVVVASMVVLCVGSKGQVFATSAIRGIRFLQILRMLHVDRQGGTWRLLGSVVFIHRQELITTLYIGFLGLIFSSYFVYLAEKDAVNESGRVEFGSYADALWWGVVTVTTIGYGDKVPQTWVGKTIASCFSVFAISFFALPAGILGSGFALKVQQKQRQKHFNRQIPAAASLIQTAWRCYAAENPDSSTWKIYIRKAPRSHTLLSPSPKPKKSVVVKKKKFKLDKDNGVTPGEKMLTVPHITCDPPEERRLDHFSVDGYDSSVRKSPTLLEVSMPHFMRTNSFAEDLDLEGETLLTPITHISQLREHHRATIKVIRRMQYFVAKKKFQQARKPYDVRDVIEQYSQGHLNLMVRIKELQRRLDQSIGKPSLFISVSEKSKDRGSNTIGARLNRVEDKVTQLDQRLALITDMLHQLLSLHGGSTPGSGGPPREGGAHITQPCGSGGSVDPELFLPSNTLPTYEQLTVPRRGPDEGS
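assay system = KCNQ1-transfected CHO-K1 cells | medium = assay buffer with matched DMSO | probe or stimulus = depolarizing K+/Tl+ stimulus, K2SO4 and Tl2SO4 each 12.5 mM in 5x stock | dosing = single dose | incubation = dye 90 min, compound 20 min, room temperature | detection = kinetic FluxOR fluorescence, 10 s baseline plus 110 s post-stimulus | evaluation = ratio B score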
KCNQ1 inh = human KCNQ1 channel inhibition; P51787; CHO-K1 KCNQ1, FluxOR thallium flux fluorescence; stronger effect = higher value; B-score at 10 µM; hit rate 1.3% among 310,000;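 active = compounds whose thallium flux B-score, printed positive for inhibition, exceeds three library SD while starting fluorescence stays within three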;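 note: channel opened by potassium depolarization with thallium stimulus after 20 min compound exposure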
KCNK9 inh conf = human KCNK9 inhibitor confirmation; shares compounds with KCNK9 block; HEK293 KCNK9 cells, FluxOR thallium flux fluorescence; inhibition, % at 10 µM; hit rate 43% among 4,900;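 active = thallium signal inhibited by more than 5 SD of the compound-free buffer control wells, on both duplicate plates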;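 note: 0% = assay buffer control wells without compound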
Kir21 sel = selectivity of KCNK9 modulators against mouse Kir2.1 | shares compounds with KCNK9 block | Kir2.1 cells, FluxOR thallium flux fluorescence | inhibition, % at 10 µM | hit rate 4% among 4,900 | AID 492993;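 active = thallium signal drop more than 5 SD beyond the mean of the no-compound control wells, seen in both duplicate plates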;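 note: signal is fluorescence rise after thallium addition divided by baseline fluorescence; plate controls were assay buffer only for no effect and full block by chlorpromazine control for full effect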
HEK293 Tl ctr = second counter-screen for KCNK9 modulators: effect in non-induced cells; hit rate 40% among 4,900; non-induced KCNK9-HEK293, FluxOR thallium flux; inhibition, % at 10 µM; shares compounds with KCNK9 block;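 active = thallium signal drop beyond 5 SD of the untreated control mean, on both duplicate plates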;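 note: plate controls were buffer only IC0 wells for no effect and SID17386958 at its maximal inhibitory level for full effect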
Active calls of the source: *; i = inactive; . = not tested or not shown.

SMILES	hERG rescue	KCNK3 inh	KCNK9 block	KCNQ1 pot	KCNQ1 inh	KCNK9 inh conf	Kir21 sel	HEK293 Tl ctr
COC(=O)CN1C(c2cccc(Cl)c2)=Nc2ccc(Cl)cc2C1c1ccccc1 (stereo unspecified)	-6	i	-16*	i	i	58%*	i	47%*
N#Cc1ccc(OCC(=O)N(C2CCCCC2)C2CCS(=O)(=O)C2)cc1 (stereo unspecified)	.	i	.	.	.	.	.	.
CC(NS(=O)(=O)CCNC(=O)c1ccccc1)c1ccccc1 (stereo unspecified)	-4	i	i	i	i	.	.	.
Cc1cccc(N2CCCn3c2nc2c3c(=O)[nH]c(=O)n2C)c1	-3	i	i	i	i	.	.	.
OCCN1CCN(C2Cc3cc(Cl)ccc3Sc3ccc(Cl)cc32)CC1 (stereo unspecified) (tested in a mixture with another compound)	-22	i	-8.6*	i	7*	i	i	i
CCOc1ccccc1C(=O)N[C@H](C(=O)OCc1cc([N+](=O)[O-])cc2c1OCOC2)C(C)C	-13	i	-10*	i	i	48%*	i	25%*
CCOc1ccccc1C(=O)NCCC(=O)O	-7	i	i	i	i	.	.	.
COc1ccc(OC)c(NC(=S)N(CCc2c(C)[nH]c3ccc(C)cc23)Cc2cccs2)c1	-19	i	-9.4*	i	i	34%*	i	30%*
NNc1nc2c(F)cccc2s1	-9	i	i	i	i	.	.	.
O=C(NC1CCCC1)C(c1ccncc1)N(C(=O)Cc1cccs1)c1cccc(F)c1 (stereo unspecified)	-4	i	i	i	i	.	.	.
Cc1cc(C)nc(Sc2ccc(/C=C(\C#N)C(=O)Nc3ccccc3)o2)n1	2	i	i	i	i	.	.	.
CCOC(=O)c1c(NC(=O)CSc2nc3ccccc3o2)sc(C)c1C	-12	i	i	i	i	.	.	.
O=C(OCc1nnc(-c2ccccc2)o1)C12CC3CC(CC(Br)(C3)C1)C2	-14	i	i	i	i	i	i	i
CCOc1cc(/C=C2\C(=N)N3N=CSC3=NC2=O)ccc1OS(=O)(=O)c1ccccc1	-32	i	i	i	i	i	i	i
Cc1ccc(S(=O)(=O)Nc2cccc(C(=O)NCC(c3ccc(F)cc3)N3CCOCC3)c2)cc1 (stereo unspecified)	.	i	.	.	.	.	.	.
COc1ccc(OC)c(CNC(=O)CCSCc2ccc(F)cc2Cl)c1	-6	i	i	i	i	.	.	.
COc1ccc(OC)c(NC(=S)N(CCc2c(C)[nH]c3ccccc23)Cc2cccs2)c1	-8	i	-9.1*	i	i	32%*	i	31%*
Cc1ccc2ccc(C(Nc3ccccn3)c3ccccc3)c(O)c2n1 (stereo unspecified)	-10	i	i	i	i	i	i	i
O=C(COc1ccc(Br)cc1)NNC(=O)c1ccc(-n2cncn2)c([N+](=O)[O-])c1	.	i	.	.	.	.	.	.
COc1cc(OC)c(OC)cc1CNC(=O)c1cc(S(=O)(=O)N2CCOCC2)ccc1F	.	i	.	.	.	.	.	.
COc1ccc(Cl)cc1NC(=O)CN(C)C(C)C(=O)NC(=O)NC1CCCCC1 (stereo unspecified)	-16	i	i	i	i	i	i	i
Oc1ccc(Cl)cc1Cc1cc(Cl)ccc1O	-37	i	-14*	i	i	58%*	i	35%*
CCOC(=O)[C@@H]1[C@H]2COc3ccc(Br)cc3[C@@H]2N2C(=O)N(c3cccc(Cl)c3)C(=O)[C@]12C	-5	i	i	i	i	.	.	.
COc1ccc(C(=O)CC(=O)Nc2ccc([N+](=O)[O-])cc2)cc1	-8	i	i	i	i	.	.	.
CN(CC1CCN(CCc2cccc(C(F)(F)F)c2)CC1)C(=O)c1ccc(F)cc1	-2	i	i	i	i	i	i	i
SMILES	hERG rescue	KCNK3 inh	KCNK9 block	KCNQ1 pot	KCNQ1 inh	KCNK9 inh conf	Kir21 sel	HEK293 Tl ctr
O=C(Nc1nccs1)c1cc2sccc2n1Cc1ccc(F)cc1	-11	i	i	i	i	.	.	.
COc1cccc(CN(CC(=O)NC2CCCCC2)C(=O)c2csnn2)c1	-11	i	i	i	i	.	.	.
CCOC(=O)C1CCN(Cc2cn(C)nc2-c2ccc(Oc3ccccc3)cc2)CC1	-15	i	i	i	i	i	i	i
O=c1c(-c2ccc(Cl)cc2)c[nH]n1-c1ccccc1	-3	i	i	i	i	.	.	.
Cc1ccc(C(=O)C=CNNC(=O)c2ccccc2)cc1	-13	i	i	i	i	.	.	.
COc1ccc(OC)c(NC(=O)c2cc(OC(C)=O)cc(C(=O)Nc3cc(OC)ccc3OC)c2)c1	-7	i	-9.5*	i	i	49%*	i	i
Cc1noc(C)c1C(=O)Nc1ccc(C#N)cc1	0	i	i	i	i	.	.	.
CN(CC(=O)NC1CCCc2ccccc21)C1CCCCC1 (stereo unspecified)	-7	i	i	i	i	.	.	.
CSc1nnc(-c2ccccc2N=Cc2c(C)[nH]n(-c3ccc4ccccc4c3)c2=O)c(=O)[nH]1	-13	i	i	i	i	i	i	i
O=C(COC(=O)C1CC2CCCC(C1)C2=O)NNC(=O)c1ccccc1Br (stereo unspecified)	.	i	.	.	.	.	.	.
COc1cccc(C(=O)C2CCCN(Cc3cccc(-n4nc(C)cc4C)c3)C2)c1 (stereo unspecified)	-15	i	i	i	i	i	i	i
CCOC(=O)c1cccc(N/C=C/C(=O)c2ccc(OC)c(OC)c2)c1	4	i	-16*	i	i	76%*	i	38%*
CCOc1ccc(CCNC(=O)CSc2nn(-c3ccc(C)c(Cl)c3)c(=S)s2)cc1OCC	-12	i	i	i	i	i	i	i
CCC(C)(C)n1nnnc1C(c1ccccc1)N1CCN(Cc2ccccc2)CC1 (stereo unspecified)	-8	i	i	i	i	.	.	.
Cc1ccc(-c2cc(C(=O)Nc3ccc(S(=O)(=O)Nc4onc(C)c4C)cc3)c3ccccc3n2)cc1	-26	i	i	i	i	i	i	i
CC1CCCCN1CCNC(=O)Cn1nc(-c2ccccc2)ccc1=O (stereo unspecified)	3	i	i	i	i	.	.	.
CCOC(=O)C1CCN(Cc2cc(Cl)c3ccccc3c2O)CC1	0	i	i	i	i	i	i	i

Compound activity as filed in PubChem BioAssay.
